From ChEMBL document CHEMBL1125796, “Antitumor properties of 2(1H)-pyrimidinone riboside (zebularine) and its fluorinated analogues” (1991)
Where “and” joins values, the source holds several entries; their conditions need not be identical. Identical values can stand only once.

Experiments:
Mus musculus [1] = assay: Antitumor activity against L1210 tumor in mice, at a dose of 400 mg/kg per ip administration.; format: functional; details: route intraperitoneal
Procedure, shortened: (§1)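 Tumors implanted ip on day 0: B16 melanoma (0.5 mL of 1:10 brei) in BDF1 mice, and L1210 or P388 leukemia (10^6 cells) in CDF1 mice. Compound was given ip in physiologic saline daily on days 1–9. Read-out was % increase in life span versus vehicle-treated tumored controls, with body-weight change difference also recorded. Six mice per dose, three in some P388 groups.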

Mus musculus [2] = assay: Antitumor activity against L1210 tumor in mice, at a dose of 800 mg/kg per ip administration.; format: functional; details: route intraperitoneal; procedure, shortened: as §1
Mus musculus [3] = assay: Percent increase in life span of drug-treated mice relative to tumored, vehicle treated controls at a dose of 800 mg/kg ip.; format: functional
Procedure, shortened: (§2)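 Tumors implanted day 0: B16 melanoma as 0.5 mL of 1:10 brei into BDF1 mice; L1210 or P388 leukemia as 10^6 cells into CDF1 mice, ip or sc. Drug was given in physiologic saline by ip or oral route, QD 1-9. %ILS was calculated against saline-treated tumored controls, with body-weight change difference as the toxicity read-out. Six mice per dose in most experiments.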

Mus musculus [4] = assay: Percent increase in life span of drug-treated mice relative to tumored, vehicle treated controls at a dose of 200 mg/kg ip.; format: functional; details: for ILS at 200 mg/kg: Mus musculus, ip; procedure, shortened: as §2
Mus musculus [5] = assay: Antitumor activity against L1210 ttumor in mice, at a dose of 200 mg/kg per ip administration.; format: functional; details: route intraperitoneal; procedure, shortened: as §1
Mus musculus [6] = assay: Percent increase in life span of drug-treated mice relative to tumored, vehicle treated controls at a dose of 400 mg/kg ip.; format: functional; procedure, shortened: as §2
Mus musculus [7] = assay: Antitumor activity against P388 tumor in mice, at a dose of 1.11 mg/kg per ip administration.; format: functional; details: route intraperitoneal; procedure, shortened: as §1
Mus musculus [8] = assay: Percent increase in life span of drug-treated mice relative to tumored, vehicle treated controls at a dose of 1.11 mg/kg ip.; format: functional; procedure, shortened: as §2
Mus musculus [9] = assay: Antitumor activity against P388 tumor in mice, at a dose of 3.75 mg/kg per ip administration.; format: functional; details: route intraperitoneal; procedure, shortened: as §1
Mus musculus [10] = assay: Antitumor activity against L1210 tumor in mice, at a dose of 1.67 mg/kg per ip administration.; format: functional; details: route intraperitoneal; procedure, shortened: as §1
Mus musculus [11] = assay: Antitumor activity against L1210 tumor in mice, at a dose of 1.25 mg/kg per ip administration.; format: functional; details: route intraperitoneal; procedure, shortened: as §1
Mus musculus [12] = assay: Percent increase in life span of drug-treated mice relative to tumored, vehicle treated controls at a dose of 1.67 mg/kg ip.; format: functional; procedure, shortened: as §2
Mus musculus [13] = assay: Antitumor activity against L1210 tumor in mice, at a dose of 1.11 mg/kg per ip administration.; format: functional; details: route intraperitoneal; procedure, shortened: as §1
Mus musculus [14] = assay: Percent increase in life span of drug-treated mice relative to tumored, vehicle treated controls at a dose of 3.75 mg/kg ip.; format: functional; procedure, shortened: as §2
Mus musculus [15] = assay: Percent increase in life span of drug-treated mice relative to tumored, vehicle treated controls at a dose of 2.5 mg/kg ip.; format: functional; procedure, shortened: as §2
Mus musculus [16] = assay: Antitumor activity against L1210 tumor in mice, at a dose of 0.68 mg/kg per ip administration.; format: functional; details: route intraperitoneal; procedure, shortened: as §1
Mus musculus [17] = assay: Percent increase in life span of drug-treated mice relative to tumored, vehicle treated controls at a dose of 1.25 mg/kg ip.; format: functional; procedure, shortened: as §2
Mus musculus [18] = assay: Antitumor activity against P388 tumor in mice, at a dose of 2.5 mg/kg per ip administration.; format: functional; details: route intraperitoneal; procedure, shortened: as §1
Mus musculus [19] = assay: Antitumor activity against P388 tumor in mice, at a dose of 1.67 mg/kg per ip administration.; format: functional; details: route intraperitoneal; procedure, shortened: as §1
Mus musculus [20] = assay: Percent increase in life span of drug-treated mice relative to tumored, vehicle treated controls at a dose of 0.68 mg/kg ip.; format: functional; procedure, shortened: as §2
Mus musculus [21] = assay: Antitumor activity against L1210 tumor in mice, at a dose of 2.5 mg/kg per ip administration.; format: functional; details: route intraperitoneal; procedure, shortened: as §1
Mus musculus [22] = assay: Antitumor activity against L1210 tumor in mice, at a dose of 500 mg/kg peroral administration in the presence of 10 mg/kg of zebularine.; format: functional
Mus musculus [23] = assay: Percent increase in life span of drug-treated mice relative to tumored, vehicle treated controls at a dose of 500 mg/kg orally in the presence of 500 mg/kg of zebularine.; format: functional; details: po
Procedure, shortened: (§3)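 CDF1 mice were implanted ip with 10^6 L1210 cells on day 0. Oral treatment was given on day 1 only, 24 h after implantation. In combinations, the deaminase inhibitor was given as two 250 mg/kg doses 30 min apart, as one dose immediately before ara-C, or as half the dose 30 min before and half immediately after ara-C. %ILS was calculated versus vehicle-treated tumored controls.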

Mus musculus [24] = assay: Percent increase in life span of drug-treated mice relative to tumored, vehicle treated controls at a dose of 500 mg/kg oral treatment; format: functional; procedure, shortened: as §3
Mus musculus [25] = assay: Percent increase in life span of drug-treated mice relative to tumored, vehicle treated controls at a dose of 100 mg/kg oral treatment; format: functional; procedure, shortened: as §3
Mus musculus [26] = assay: Antitumor activity against L1210 tumor in mice, at a dose of 500 mg/kg peroral administration.; format: functional; details: route oral
Procedure, shortened: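 CDF1 mice received L1210 leukemia ip. Treatment was oral on day 1 only, 24 h after implantation, with ara-C at 500 mg/kg. Zebularine was given as a single dose immediately before ara-C, or as divided doses (e.g. 2 × 250 mg/kg 30 min apart, or half 30 min before and half immediately after). Read-out was % increase in life span.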

Mus musculus [27] = assay: Antitumor activity against L1210 tumor in mice, at a dose of 500 mg/kg peroral administration in the presence of 100 mg/kg of zebularine.; format: functional
Mus musculus [28] = assay: Percent increase in life span of drug-treated mice relative to tumored, vehicle treated controls at a dose of 6.25 mg/kg ip.; format: functional; procedure, shortened: as §2
Mus musculus [29] = assay: Percent increase in life span of drug-treated mice relative to tumored, vehicle treated controls at a dose of 3.13 mg/kg ip.; format: functional; procedure, shortened: as §2
Mus musculus [30] = assay: Antitumor activity against ara-c resistance L1210 tumor in mice, at a dose of 800 mg/kg per ip administration.; format: functional; details: route intraperitoneal
Procedure, shortened: (§4)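 An ara-C-resistant L1210 leukemia line (10^6 cells) was implanted ip on day 0 in CDF1 mice. Compound was given ip in physiologic saline daily on days 1–9. Read-out was % increase in life span versus saline-treated tumored controls, plus body-weight change difference.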

Mus musculus [31] = assay: Antitumor activity against P388 tumor in mice, at a dose of 200 mg/kg per ip administration.; format: functional; details: route intraperitoneal; procedure, shortened: as §1
Mus musculus [32] = assay: Antitumor activity against ara-c resistance L1210 tumor in mice, at a dose of 400 mg/kg per ip administration.; format: functional; details: route intraperitoneal; procedure, shortened: as §4
Mus musculus [33] = assay: Antitumor activity against B16 tumor in mice, at a dose of 200 mg/kg per ip administration.; format: functional; details: route intraperitoneal; procedure, shortened: as §1
Mus musculus [34] = assay: Antitumor activity against […] tumor in mice, at a dose of 400 mg/kg per ip administration.; format: functional; details: route intraperitoneal; procedure, shortened: as §1
Mus musculus [35] = assay: (§5) Antitumor activity against P388 tumor in mice, at a dose of 400 mg/kg per ip administration.; format: functional; details: route intraperitoneal; procedure, shortened: as §1
Mus musculus [36] = assay: as §5; format: functional; details: route intraperitoneal; procedure, shortened: as §1; remark: listed apart in the source
Mus musculus [37] = assay: Antitumor activity against B16 tumor in mice, at a dose of 800 mg/kg per ip administration.; format: functional; details: route intraperitoneal; procedure, shortened: as §1
Mus musculus [38] = assay: Antitumor activity against B16 tumor in mice, at a dose of 400 mg/kg per ip administration.; format: functional; details: route intraperitoneal; procedure, shortened: as §1
Mus musculus [39] = assay: Percent increase in life span of drug-treated mice relative to tumored, vehicle treated controls at a dose of 800 mg/kg, ip administration
Mus musculus [40] = assay: Percent increase in life span of drug-treated mice relative to tumored, vehicle treated controls at a dose of 600 mg/kg ip.; format: functional; procedure, shortened: as §2
Mus musculus [41] = assay: Percent increase in life span of drug-treated mice relative to tumored, vehicle treated controls at a dose of 800 mg/kg oral administration
Mus musculus [42] = assay: Percent increase in life span of drug-treated mice relative to tumored, vehicle treated controls at a dose of 1600 mg/kg orally.; details: oral
Mus musculus [43] = assay: Antitumor activity against L1210 tumor in mice, at a dose of 1600 mg/kg per oral administration.
Mus musculus [44] = assay: Antitumor activity against ara-c resistance L1210 tumor in mice, at a dose of 200 mg/kg per ip administration.; format: functional; details: route intraperitoneal; procedure, shortened: as §4
Mus musculus [45] = assay: Antitumor activity against P388 tumor in mice, at a dose of 600 mg/kg per ip administration.; format: functional; details: route intraperitoneal; procedure, shortened: as §1

Compound: O=c1ncccn1[C@@H]1O[C@H](CO)[C@@H](O)[C@@H]1F
- Weight change difference (Mus musculus [1]): 0 g
- Weight change difference (Mus musculus [2]): 1 g
- ILS at 800 mg/kg (Mus musculus [3]; Mus musculus, ip): 43%
- ILS at 200 mg/kg (Mus musculus [4]): 31%
- Weight change difference (Mus musculus [5]): 1 g
- ILS at 400 mg/kg (Mus musculus [6]; Mus musculus, ip): 37%

Compound: O=c1ncc(F)cn1C1O[C@H](CO)[C@@H](O)[C@H]1O (some centres undefined)
- Weight change difference (Mus musculus [7]): -1 g
- ILS (Mus musculus [8]): 75% and 50%
- Weight change difference (Mus musculus [9]): -2 g
- Weight change difference (Mus musculus [10]): -1 g
- Weight change difference (Mus musculus [11]): 0 g
- ILS (Mus musculus [12]): 118% and 45% and 50%
- Weight change difference (Mus musculus [13]): 0 g
- ILS at 3.75 mg/kg (Mus musculus [14]): 60%
- ILS (Mus musculus [15]): 137% [middle of 4 runs]
- Weight change difference (Mus musculus [16]): 0 g
- ILS at 1.25 mg/kg (Mus musculus [17]): 75%
- Weight change difference (Mus musculus [18]): -2 g
- Weight change difference (Mus musculus [19]): -2 g
- ILS at 0.68 mg/kg (Mus musculus [20]): 62%
- Weight change difference (Mus musculus [21]): -1 g and -2 g

Compound: Nc1ccn([C@@H]2O[C@H](CO)[C@@H](O)[C@@H]2O)c(=O)n1 [CYTARABINE]
- Weight change difference (Mus musculus [22]): -2.2 g
- ILS at 500 mg/kg (Mus musculus [23]): 74%
- ILS (Mus musculus [24]): 44% and 74% and 80%
- ILS (Mus musculus [25]; 100 mg/kg): 68%
- ILS at 100 mg/kg (Mus musculus [25]; Mus musculus, po): 68%
- Weight change difference (Mus musculus [26]): -0.5 g
- Weight change difference (Mus musculus [27]): -1 g

Compound: OC[C@H]1O[C@@H](n2cnc3cncnc32)[C@H](O)[C@@H]1O [NEBULARINE]
- ILS (Mus musculus [28]; 6.25 mg/kg): 34%
- ILS at 6.25 mg/kg (Mus musculus [28]; Mus musculus, ip): 40%
- ILS (Mus musculus [29]; 3.13 mg/kg): 52%
- ILS at 3.13 mg/kg (Mus musculus [29]; Mus musculus, ip): 60%

Compound: O=c1ncccn1[C@@H]1O[C@H](CO)[C@@H](O)[C@H]1O [ZEBULARINE]
- Weight change difference (Mus musculus [1]): -0.4 g
- Weight change difference (Mus musculus [2]): -2.8 g
- ILS (Mus musculus [3]; 800 mg/kg): 77% [middle of 5 runs]
- Weight change difference (Mus musculus [30]): -3.4 g
- Weight change difference (Mus musculus [31]): -2 g and -0.7 g
- ILS (Mus musculus [4]; 200 mg/kg): 34% and 25% and 40%
- ILS at 200 mg/kg (Mus musculus [4]): 36%
- Weight change difference (Mus musculus [32]): -1.8 g
- Weight change difference (Mus musculus [33]): -0.5 g
- Weight change difference (Mus musculus [34]): -2.1 g
- Weight change difference (Mus musculus [35]): -1.2 g
- Weight change difference (Mus musculus [36]): -2.3 g
- Weight change difference (Mus musculus [37]): 0 g
- Weight change difference (Mus musculus [38]): -0.1 g and -0.2 g
- ILS (Mus musculus [6]; 400 mg/kg): 66% [middle of 7 runs]
- ILS at 800 mg/kg (Mus musculus [39]): 110%
- ILS at 600 mg/kg (Mus musculus [40]): 45%
- ILS at 800 mg/kg (Mus musculus [41]): 81%
- ILS at 1600 mg/kg (Mus musculus [42]): 112%
- Weight change difference (Mus musculus [43]): -2.3 g
- Weight change difference (Mus musculus [44]): -1.6 g
- Weight change difference (Mus musculus [45]): -1.3 g
